Laboratory results reported in ChEMBL document CHEMBL1909610, “Synthesis and antioxidant activities of novel 4-Schiff base-7-benzyloxy-coumarin derivatives” (Bioorg Med Chem Lett, 2011).

Legend:
Type in all cases: functional
[1] = tested on: Radical scavenging activity; experiment: Antioxidant activity assessed as DPPH free radical scavenging activity after 30 mins by spectrophotometric analysis
Procedure, shortened: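 Sample dissolved in DMF at several concentrations, added to 0.004% (w/v) DPPH in ethanol, incubated at 37 °C. Absorbance at 517 nm after 30 min. Percent scavenging computed against a control lacking scavenger; triplicate means; IC50 taken as concentration giving 50% radical scavenging.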

[2] = Antioxidant activity assessed as hydroxyl radical scavenging activity after 1 hr by spectrophotometric analysis
Procedure, shortened: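 Salicylate method: 20 mM sodium salicylate, 1.5 mM FeSO4, sample at various concentrations, then 6 mM H2O2 (stock levels), mixed and held in a 37 °C water bath 1 h. Absorbance at 510 nm against blank; percent scavenging vs no-sample absorbance; triplicate; ascorbic acid positive control; IC50 as 50% scavenging concentration.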

[3] = Antioxidant activity assessed as ABTS radical scavenging activity after 3 mins by spectrophotometric analysis
Procedure, shortened: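 ABTS radical cation generated from 2 mM ABTS stock in PBS pH 7.4 reacted with 70 mM K2S2O8 in the dark at room temperature for 15-16 h, then diluted with PBS to A734 0.700 ± 0.030. Sample solutions at various concentrations mixed with ABTS radical (0.1:1.9 ml). Absorbance read at ambient temperature after 3 min. Percent scavenging vs control without sample; triplicate; IC50 = concentration scavenging 50%.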

[4] = Antioxidant activity assessed as superoxide anioin radical scavenging activity after 5 mins by spectrophotometric analysis
Procedure, shortened: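 Pyrogallol autoxidation at room temperature: 0.05 M Tris-HCl buffer, sample in DMF at various concentrations and 30 mM 1,2,3-trihydroxybenzene reacted 5 min. Stopped with 8.0 M HCl; absorbance at 320 nm against blank. Percent scavenging vs no-sample absorbance, triplicate; IC50 as concentration scavenging 50%.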

IC50 ([1]; read-out: IC50) [µM]	IC50 ([2]; read-out: IC50) [µM]	IC50 ([3]; read-out: IC50) [µM]	IC50 [4] [µM]	IC50 [1]	IC50 [2]	IC50 [3]	Structure (SMILES)
65.8	> 2000	37	254	–	–	–	Cc1cc(C(C)(C)C)c(O)c(C(C)(C)C)c1 [BUTYLATED HYDROXYTOLUENE]
43.8	73.8	12.8	15.6	–	–	–	O=C1O[C@H]([C@@H](O)CO)C(O)=C1O [ASCORBIC ACID]
16.2	348	7.76	33.1	–	–	–	O=c1cc(/C=N\c2ccccc2O)c2c(OCc3ccccc3)cc(OCc3ccccc3)cc2o1
57.7	455	13.2	416	–	–	–	O=c1cc(/C=N\Nc2ccccc2)c2ccc(OCc3ccccc3)cc2o1
1610	97.9	15.5	419	–	–	–	O=c1cc(/C=N\Nc2ccc([N+](=O)[O-])cc2)c2c(OCc3ccccc3)cc(OCc3ccccc3)cc2o1
36.6	233	64.5	525	–	–	–	O=c1cc(/C=N\c2ccc(O)cc2)c2ccc(OCc3ccccc3)cc2o1
–	–	38.6	> 2000	Not Active	Not Active	–	O=c1cc(/C=N\O)c2c(OCc3ccccc3)cc(OCc3ccccc3)cc2o1
–	> 2000	363	36.5	Not Active	–	–	N/N=C\c1cc(=O)oc2cc(OCc3ccccc3)cc(OCc3ccccc3)c12
1350	> 2000	9.51	> 2000	–	–	–	O=c1cc(/C=N\Nc2ccc([N+](=O)[O-])cc2)c2ccc(OCc3ccccc3)cc2o1
76.4	401	40.1	303	–	–	–	O=c1cc(/C=N\Nc2ccccc2)c2c(OCc3ccccc3)cc(OCc3ccccc3)cc2o1
6.91	107	3.57	249	–	–	–	O=c1cc(/C=N\c2ccc(O)cc2)c2c(OCc3ccccc3)cc(OCc3ccccc3)cc2o1
2410	> 2000	22.8	> 2000	–	–	–	O=c1cc(/C=N\O)c2ccc(OCc3ccccc3)cc2o1
–	734	–	292	Not Active	–	Not Active	O=c1cc(/C=N\Nc2ccc([N+](=O)[O-])cc2[N+](=O)[O-])c2c(OCc3ccccc3)cc(OCc3ccccc3)cc2o1
315	624	7.53	258	–	–	–	Nc1ccccc1/N=C\c1cc(=O)oc2cc(OCc3ccccc3)cc(OCc3ccccc3)c12
857	34.6	9.25	217	–	–	–	Nc1ccccc1/N=C\c1cc(=O)oc2cc(OCc3ccccc3)ccc12
33.3	–	1.29	469	–	Not Active	–	O=c1cc(/C=N\c2ccccc2O)c2ccc(OCc3ccccc3)cc2o1
–	–	–	146	Not Active	Not Active	Not Active	O=c1cc(-c2nc3ccccc3[nH]2)c2ccc(OCc3ccccc3)cc2o1
1290	–	9.74	131	–	Not Active	–	N/N=C\c1cc(=O)oc2cc(OCc3ccccc3)ccc12
10.5	1970	6.49	181	–	–	–	O=c1cc(/C=N\Nc2ccc([N+](=O)[O-])cc2[N+](=O)[O-])c2ccc(OCc3ccccc3)cc2o1
